TRPC4 agonist: activators of mouse TRPC4 channel. Q9QUQ5. AID 2237. B-score at 10 µM. HEK293 TRPC4beta/mu-opioid, Fluo4 calcium fluorescence; stronger effect = higher value. 310,000 tested, 0.49% active;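 active = B-score above 5 SD of library B-scores, and initial fluorescence ratio not above library mean plus 5 SD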;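 also: positive B-score marks a calcium rise read as TRPC4 activation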
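Technique: kinetic Fluo4 calcium fluorescence; Test system: TRPC4beta and mu-opioid receptor HEK293 stable cells; Measure: B-scored integrated calcium fluorescence ratio; Benchmarks: low control buffer alone, high control maximal DAMGO; Schedule: 45 min room-temperature Fluo4 loading, 110 s read.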
TRPC4 potent: allosteric potentiators of mouse TRPC4 channel; Q9QUQ5; HEK293 TRPC4beta/mu-opioid, DAMGO EC20, Fluo-4 Ca2+ flux; stronger effect = higher value; B-score at 10 µM; 310,000 tested, 0.42% active; AID 2227;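 active = B-score of calcium response area above 5 SD of library B-scores, with initial fluorescence ratio within 5 SD of library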;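 also: B-score of integrated fluorescence ratio over time as area under calcium response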
TRPC6 inhibitor: blocks the mouse TRPC6 cation channel; 310,000 tested, 1.1% active; B-score at 10 µM; HEK293-TRPC6, membrane potential dye, ACh-evoked depolarization; stronger effect = lower value; Q61143; AID 2553;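 active = B-score under library mean minus 3 SD, initial fluorescence not abnormally high, positive integrated signal ratio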;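 also: B-score derived from integrated fluorescence ratio over the kinetic read; more negative B-score means stronger inhibition of depolarization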
TRPC6 act: activates the mouse TRPC6 cation channel; B-score at 10 µM; Q61143; HEK293-TRPC6 membrane potential dye fluorescence; stronger effect = higher value; 310,000 tested, 0.13% active;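 active = B-score of the integrated fluorescence ratio above library mean plus 3 SD, and starting fluorescence ratio within library mean plus 5 SD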;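 also: higher score means more depolarization so channel activation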
TRPC4 inh: blocks the mouse TRPC4 cation channel | Q9QUQ5 | HEK293 TRPC4beta/mu-opioid, DAMGO-evoked Fluo4 calcium flux; stronger effect = lower value | B-score at 10 µM | 300,000 tested, 0.39% active | AID 2247;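 active = B-score over 3 SD under the library average, no early fluorescence shift, positive overall ratio signal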
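Test system – stable TRPC4beta/mu-opioid receptor HEK293 cells · Probe or stimulus – DAMGO, a submaximal dose followed by a maximal one · Dosing – one concentration per compound · Signal – Fluo4 calcium fluorescence by kinetic imaging, 5 s 1 Hz baseline · Evaluation – per-well B score of integrated baseline-normalized Fluo4 ratio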
An asterisk follows results filed as active; i = inactive. This is a sample that favours compounds with a hit; in the whole collection about 2.3% have one here.

SMILES	TRPC4 agonist	TRPC4 potent	TRPC6 inhibitor	TRPC6 act	TRPC4 inh
C=CCOc1cccc(C2C(C(=O)c3ccco3)=C(O)C(=O)N2Cc2ccco2)c1 (stereo not given)	i	i	i	i	i
COc1ccc(C)cc1N(C(=O)c1snc(C(N)=O)c1N)C(C(=O)NC1CCCCC1)c1ccc(C)o1 (stereo not given)	i	i	i	i	-11*
CCCCCN(C(=O)CCC(=O)OCc1cccc(F)c1)c1c(N)n(CCCC)c(=O)[nH]c1=O	i	i	i	i	i
CCC(C)(C)NC(=O)C(c1ccccc1F)N(Cc1ccco1)C(=O)Cn1nnc2ccccc21 (stereo not given)	i	i	i	44*	i
CCCCC(=O)N1CC(=O)Nc2ccc(F)cc2C1c1ccccc1 (stereo not given)	i	i	i	i	i
Cc1ccc(C(=O)N2CCN(c3nc4ccccc4n3C)CC2)cc1	i	i	i	i	i
CCCCCn1c(=O)[nH]c2cc(C(=O)NCCCN(C)Cc3ccccc3)ccc2c1=O	i	12*	i	i	i
COc1ccc2ccccc2c1CNC(C)c1ccccc1 (stereo not given)	i	i	i	i	i
CCN(CC)C1CCN(Cc2c(C(=O)N3CCCCCCC3)nc3ccc(Cl)cn23)C1 (stereo not given)	i	i	i	i	i
CC1CC(C)CN(CCC(=O)Nc2cccc(Cl)c2)C1 (stereo not given)	60*	i	i	i	i
Cc1ccc(C2(CCN)CCOC(C(C)C)C2)cc1 (stereo not given)	i	i	i	i	i
Cc1ccc(C(=O)C(NC(=O)c2ccco2)Nc2sc3c(c2C(N)=O)CCCC3)cc1 (stereo not given)	i	i	i	i	i
Cc1ccc2cc(/C=N/Nc3nc4ccccc4[nH]3)c(Cl)nc2c1	i	i	i	i	i
Cc1noc(C)c1COc1ccc(C(=O)OCC(N)=O)cc1	i	i	i	i	i
CN(C)CCCOC(=O)c1ccc(Cl)cc1Cl	i	27*	i	i	i
COc1cc(/C=N/Nc2nc3ccccc3[nH]2)ccc1O	i	i	i	i	i
Cc1cc[n+](C(C)C(=O)c2ccc(-c3ccccc3)cc2)cc1 (stereo not given)	i	i	i	i	i
CCc1sc(N(C(=O)Cc2ccccc2)c2ccccc2)nc1-c1ccccc1	i	i	i	i	i
CCSc1nc(N)c2c3c(sc2n1)CN(C)CC3	i	i	-5.3*	i	i
CCOC(=O)C1=NN(C(=O)c2cccc(Br)c2)C(O)(C(C)(C)C)C1 (stereo not given)	180*	i	i	i	i
CCSC(C)CC1C/C(=N/O)c2c(CC)noc2C1 (stereo not given)	i	i	i	i	i
CCCOP(=O)(c1ccc(N(C)C)cc1)C(O)c1c(Cl)cccc1Cl (stereo not given)	i	i	i	i	i
CC(OC(=O)CNC(=O)c1ccccc1F)C(=O)Nc1nc(-c2ccccc2)cs1 (stereo not given)	i	i	i	i	-6*
Oc1ccc(/C=N/N2CCN(C3c4ccccc4-c4ccccc43)CC2)cc1O	i	i	i	i	i
COc1cc2c(cc1OC)CN(C(=O)C(CCSC)NS(=O)(=O)c1ccc(C)cc1)CC2 (stereo not given)	i	i	i	i	i
SMILES	TRPC4 agonist	TRPC4 potent	TRPC6 inhibitor	TRPC6 act	TRPC4 inh
CCSc1nnc(NC(=O)Nc2cccc(C)c2)s1	i	i	i	i	i
CC(=O)OC(C#CCN1CCOCC1)c1ccccc1 (stereo not given)	i	i	i	i	i
Cc1ccc(S(=O)(=O)N2CCC(C(=O)NCCCn3ccnc3)CC2)cc1	i	i	i	i	i
Cc1cc(Br)ccc1OCCN1CCCC1	i	15*	i	i	i
OC(CNC1CCCc2ccccc21)COc1c(Cl)cccc1Cl (stereo not given)	44*	i	i	i	-5*
Cc1cc(Cl)c2oc(C(=O)N(C)Cc3nccn3C)c(C)c2c1	i	i	i	i	-7*
COC(=O)c1cnc(Oc2c(Cl)cc(N)cc2Cl)cc1C(F)(F)F	i	22*	i	i	i
CCc1ccc(NC(=O)C2CCN(S(=O)(=O)c3ccc4[nH]c(=O)ccc4c3)CC2)cc1	i	i	i	i	i
COc1cc2c(ccc3cc(OC)c(OC)c(O)c32)cc1O	i	i	i	i	i
CCN(CC(=O)Nc1cccc(F)c1)CC(=O)Nc1ccccc1OC	i	i	i	i	i
O=C(COc1ccc(F)cc1)c1c(O)cc(O)cc1O	i	i	i	i	-6*
Cc1ccc(C)c(-n2cc(CNCCc3cnccn3)c(-c3ccccc3)n2)c1	108*	i	i	i	i
CN1CCN(c2ccc(C(F)(F)F)cc2NC(=O)Nc2ccccc2)CC1	105*	17*	i	i	i
CCCOc1ccc(C(=O)NNC(=S)NC(=O)c2ccco2)cc1	217*	i	i	i	i
COc1nc(N=C(N)N)nc2ccc(C)cc12	i	i	i	i	-5*
CC(=O)N1c2ccccc2C(C)(c2ccccc2)CC1(C)C (stereo not given)	i	i	i	i	-6*
O=c1[nH]c(C2CCCN(S(=O)(=O)c3ccccc3)C2)nc2c1nnn2Cc1ccccc1Br (stereo not given)	i	10*	i	i	i
Cc1cccc(C)c1OCC(=O)NCC1CCCO1 (stereo not given)	i	i	i	i	i
Fc1ccc(-c2[nH]ncc2CN2CCN(c3ccc(F)cc3)CC2)cc1	i	12*	i	i	i
CCN1CCN(C(=O)C2CCN(c3nnc(C)c4c(C)n(-c5ccc(C)cc5)nc34)CC2)CC1	i	i	i	i	-5*
Cc1cccc2cc3c(nc12)-c1ccccc1C3=O	i	i	i	i	i
OCC1(CCc2ccccc2)CCN(Cc2ccccc2Cl)CC1	69*	i	i	i	i
Cc1ccc(C2(CCNC(C)c3cccs3)CCOC(C(C)C)C2)cc1 (stereo not given)	44*	i	i	i	i

Screens as filed in PubChem BioAssay.
